According to ChEMBL document CHEMBL5058577, “EUbOPEN Chemogenomics Library 2 (Multiplex)” (2022):

Tested on: Fibroblast
Assay: Multiplex assay against human fibroblast
Type: toxicity, cell-based
Outline: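 Cells were classed with CellPathfinder machine-learning gating, first as Hoechst high-intensity objects or normal cells, then (normal cells) as healthy, pyknosed or fragmented nuclei, and finally (pyknosed cells) as mitotic or apoptotic. Staining of live cells at seeding used Hoechst33342, BioTracker Green Microtubule Cytoskeleton Dye, MitoTracker Red and Annexin V Alexa Fluor 680, with imaging on a CQ1 microscope at 37°C and 5% CO2 after compound addition. Tubulin, mitochondrial-mass and membrane-permeability phenotypes are per cents of healthy-nucleus cells.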

[1] = 12 h, 1 µM, compound concentration 1 uM, replicate 1
[2] = 12 h, 1 µM, compound concentration 1 uM, replicate 2
[3] = 12 h, 10 µM, compound concentration 10 uM, replicate 1
[4] = 12 h, 10 µM, compound concentration 10 uM, replicate 2
[5] = 24 h, 1 µM, compound concentration 1 uM, replicate 1
[6] = 24 h, 1 µM, compound concentration 1 uM, replicate 2
[7] = 24 h, 10 µM, compound concentration 10 uM, replicate 1
[8] = 24 h, 10 µM, compound concentration 10 uM, replicate 2
[9] = 48 h, 1 µM, compound concentration 1 uM, replicate 1
[10] = 48 h, 1 µM, compound concentration 1 uM, replicate 2
[11] = 48 h, 10 µM, compound concentration 10 uM, replicate 1
[12] = 48 h, 10 µM, compound concentration 10 uM, replicate 2

NCCc1cn(S(=O)(=O)c2c(Cl)nc3sccn23)c2ccccc12.O=C(O)C(=O)O
Population Apoptotic (%) [1]: 45% | Population Fragmented Nuclei (%) [1]: 20% | Population Healthy Nuclei (%) [1]: 65% | Population Hoechst High Intensity Objects (%) [1]: 4% | Population Membrane Permeable-Phenotype (%) [1]: 0% | Population Mitochondria Different-Phenotype (%) [1]: 5% | Population Mitotic Cells (%) [1]: 55% | Population Normal (%) [1]: 95% | Population Pyknosed Nuclei (%) [1]: 14% | Population Tubulin-Different-Phenotype (%) [1]: 40% | Total Cell Count [1]: 146 | Population Fragmented Nuclei (%) [2]: 34% | Population Healthy Nuclei (%) [2]: 37% | Population Hoechst High Intensity Objects (%) [2]: 3% | Population Membrane Permeable-Phenotype (%) [2]: 13% | Population Mitochondria Different-Phenotype (%) [2]: 8% | Population Mitotic Cells (%) [2]: 54% | Population Normal (%) [2]: 96% | Population Pyknosed Nuclei (%) [2]: 28% | Population Tubulin-Different-Phenotype (%) [2]: 62% | Total Cell Count [2]: 170 | Population Apoptotic (%) [3]: 78% | Population Fragmented Nuclei (%) [3]: 20% | Population Healthy Nuclei (%) [3]: 56% | Population Hoechst High Intensity Objects (%) [3]: 6% | Population Membrane Permeable-Phenotype (%) [3]: 0% | Population Mitochondria Different-Phenotype (%) [3]: 40% | Population Mitotic Cells (%) [3]: 21% | Population Normal (%) [3]: 93% | Population Pyknosed Nuclei (%) [3]: 22% | Population Tubulin-Different-Phenotype (%) [3]: 90% | Total Cell Count [3]: 177 | Population Apoptotic (%) [4]: 57% | Population Fragmented Nuclei (%) [4]: 24% | Population Healthy Nuclei (%) [4]: 44% | Population Membrane Permeable-Phenotype (%) [4]: 5% | Population Mitochondria Different-Phenotype (%) [4]: 34% | Population Mitotic Cells (%) [4]: 42% | Population Pyknosed Nuclei (%) [4]: 30% | Population Tubulin-Different-Phenotype (%) [4]: 89% | Total Cell Count [4]: 219 | Population Apoptotic (%) [5]: 50% | Population Fragmented Nuclei (%) [5]: 21% | Population Healthy Nuclei (%) [5]: 64% | Population Hoechst High Intensity Objects (%) [5]: 3% | Population Membrane Permeable-Phenotype (%) [5]: 0% | Population Mitochondria Different-Phenotype (%) [5]: 13% | Population Mitotic Cells (%) [5]: 50% | Population Normal (%) [5]: 96% | Population Pyknosed Nuclei (%) [5]: 13% | Population Tubulin-Different-Phenotype (%) [5]: 42% | Total Cell Count [5]: 156 | Population Apoptotic (%) [6]: 46% | Population Fragmented Nuclei (%) [6]: 35% | Population Healthy Nuclei (%) [6]: 44% | Population Hoechst High Intensity Objects (%) [6]: 4% | Population Membrane Permeable-Phenotype (%) [6]: 18% | Population Mitochondria Different-Phenotype (%) [6]: 11% | Population Mitotic Cells (%) [6]: 53% | Population Normal (%) [6]: 95% | Population Pyknosed Nuclei (%) [6]: 20% | Population Tubulin-Different-Phenotype (%) [6]: 70% | Total Cell Count [6]: 166 | Population Apoptotic (%) [7]: 77% | Population Fragmented Nuclei (%) [7]: 22% | Population Healthy Nuclei (%) [7]: 62% | Population Hoechst High Intensity Objects (%) [7]: 3% | Population Membrane Permeable-Phenotype (%) [7]: 0% | Population Mitochondria Different-Phenotype (%) [7]: 58% | Population Mitotic Cells (%) [7]: 22% | Population Normal (%) [7]: 96% | Population Pyknosed Nuclei (%) [7]: 14% | Population Tubulin-Different-Phenotype (%) [7]: 89% | Total Cell Count [7]: 193 | Population Apoptotic (%) [8]: 72% | Population Fragmented Nuclei (%) [8]: 30% | Population Healthy Nuclei (%) [8]: 51% | Population Hoechst High Intensity Objects (%) [8]: 7% | Population Membrane Permeable-Phenotype (%) [8]: 5% | Population Mitochondria Different-Phenotype (%) [8]: 32% | Population Mitotic Cells (%) [8]: 27% | Population Normal (%) [8]: 92% | Population Pyknosed Nuclei (%) [8]: 18% | Population Tubulin-Different-Phenotype (%) [8]: 81% | Total Cell Count [8]: 237 | Population Apoptotic (%) [9]: 50% | Population Fragmented Nuclei (%) [9]: 27% | Population Healthy Nuclei (%) [9]: 63% | Population Hoechst High Intensity Objects (%) [9]: 4% | Population Membrane Permeable-Phenotype (%) [9]: 2% | Population Mitochondria Different-Phenotype (%) [9]: 3% | Population Mitotic Cells (%) [9]: 50% | Population Normal (%) [9]: 95% | Population Pyknosed Nuclei (%) [9]: 9% | Population Tubulin-Different-Phenotype (%) [9]: 46% | Total Cell Count [9]: 177 | Population Apoptotic (%) [10]: 54% | Population Fragmented Nuclei (%) [10]: 38% | Population Healthy Nuclei (%) [10]: 47% | Population Hoechst High Intensity Objects (%) [10]: 6% | Population Membrane Permeable-Phenotype (%) [10]: 9% | Population Mitochondria Different-Phenotype (%) [10]: 17% | Population Mitotic Cells (%) [10]: 45% | Population Normal (%) [10]: 93% | Population Pyknosed Nuclei (%) [10]: 14% | Population Tubulin-Different-Phenotype (%) [10]: 58% | Total Cell Count [10]: 166 | Population Apoptotic (%) [11]: 85% | Population Fragmented Nuclei (%) [11]: 22% | Population Healthy Nuclei (%) [11]: 65% | Population Hoechst High Intensity Objects (%) [11]: 7% | Population Membrane Permeable-Phenotype (%) [11]: 0% | Population Mitochondria Different-Phenotype (%) [11]: 43% | Population Mitotic Cells (%) [11]: 14% | Population Normal (%) [11]: 92% | Population Pyknosed Nuclei (%) [11]: 12% | Population Tubulin-Different-Phenotype (%) [11]: 92% | Total Cell Count [11]: 189 | Population Apoptotic (%) [12]: 75% | Population Fragmented Nuclei (%) [12]: 31% | Population Healthy Nuclei (%) [12]: 59% | Population Hoechst High Intensity Objects (%) [12]: 3% | Population Membrane Permeable-Phenotype (%) [12]: 3% | Population Mitochondria Different-Phenotype (%) [12]: 24% | Population Mitotic Cells (%) [12]: 25% | Population Normal (%) [12]: 96% | Population Pyknosed Nuclei (%) [12]: 8% | Population Tubulin-Different-Phenotype (%) [12]: 74% | Total Cell Count [12]: 241
